ChEMBL document CHEMBL3414537, “Efficient synthesis and biological activity of Psammaplin A and its analogues as antitumor agents” (Eur J Med Chem, 2015)
Active and inactive are the calls of the source. No cut-off for these calls is given here.

Assays:
A549 [1] = test: Antiproliferative activity against human A549 cells assessed as shrunken and sharp shape at 1.6 uM after 24 hrs by phase contrast microscopy; assay type: functional, cell-based
Method in brief: (§1)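 A549 cells (RPMI 1640, 10% heat-inactivated FBS, 37 °C, 5% CO2) exposed to 0.2–1.6 µM for 24 h; TSA 0.4 µM run alongside. Cell shape examined by phase-contrast microscopy.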

A549 [2] = test: Cytotoxicity against human A549 cells by SRB assay; assay type: functional, cell-based
Method in brief: (§2)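 Cells at 3.5 × 10^4 cells/mL in RPMI 1640 with 10% heat-inactivated FBS were exposed to a range of concentrations for 72 h. They were then TCA-fixed (10%) and stained with sulforhodamine B. Growth is expressed as % of solvent-treated control, and IC50 is obtained by non-linear regression. Means of ≥3 experiments.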

[3] = Cytotoxicity against human HCT116 cells by SRB assay; assay type: functional, cell-based; details: HCT-116; method in brief: as §2
A549 [4] = test: Antiproliferative activity against human A549 cells assessed as morphological changes after 24 hrs by phase contrast microscopy; assay type: functional, cell-based; method in brief: as §1
[5] = molecular target: T1, Histone deacetylase (Homo sapiens) (UniProt Q13547+O15379+Q9UBN7+Q92769+Q9UQL6+Q8WUI4+Q9BY41+Q96DB2+P56524+Q9UKV0+Q969S8); test: Inhibition of HDAC in human A549 cells after 24 hrs by fluorescence assay; assay type: cell-based
[6] = molecular target: T1, Histone deacetylase (Homo sapiens); test: Inhibition of HDAC in human A549 cells assessed as increase in acetylated histone 3 expression level after 24 hrs by western blotting analysis; assay type: cell-based
Method in brief: (§3)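 After 24 h exposure (0.2–1.6 µM), A549 lysates were prepared in Tris-HCl pH 6.8/4% SDS buffer with protease and phosphatase inhibitors at 4 °C. Equal protein was separated by SDS-PAGE and transferred to PVDF. Membranes were blocked in 5% BSA/TBS-Tween for 2 h, incubated with primary antibody overnight at 4 °C, then HRP secondary for 1 h, with chemiluminescent detection.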

A549 [7] = test: Induction of phosphorylated AKT level in human A549 cells after 24 hrs by Western blotting analysis; assay type: cell-based; method in brief: as §3
A549 [8] = test: Induction of phosphorylated ERK level in human A549 cells after 24 hrs by Western blotting analysis; assay type: cell-based; method in brief: as §3
A549 [9] = test: Antitumor activity against human A549 cells xenografted in athymic BALB/c nu/nu mouse assessed as tumor growth inhibition at 15 mg/kg, ip administered thrice a week measured after 35 days relative to vehicle-treated control; assay type: functional; details: 840 h, route intraperitoneal, read-out: TGI
Method in brief: (§4)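 Male BALB/c nu/nu mice (6 weeks) were implanted s.c. in the right flank with 1 × 10^7 A549 cells. Dosing started at tumor volume 50–60 mm3, with 6 mice per group. Treatment was 15 or 30 mg/kg i.p. three times weekly in 0.05% Tween-80/0.9% NaCl, with vehicle and paclitaxel 5 mg/kg controls. Tumor volume was followed to day 35, and end-point tumors were weighed.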

A549 [10] = test: Antitumor activity against human A549 cells xenografted in athymic BALB/c nu/nu mouse assessed as tumor growth inhibition at 30 mg/kg, ip administered thrice a week measured after 35 days relative to vehicle-treated control; assay type: functional; details: 840 h, route intraperitoneal, read-out: TGI; method in brief: as §4
A549 [11] = test: Antitumor activity against human A549 cells xenografted in athymic BALB/c nu/nu mouse assessed as reduction in tumor weight at 15 to 30 mg/kg, ip administered thrice a week measured after 35 days relative to vehicle-treated control; assay type: functional, organism-based; method in brief: as §4
Mus musculus = test: Toxicity in athymic BALB/c nu/nu mouse xenografted with human A549 cells assessed as change in body weight at 15 to 30 mg/kg, ip administered thrice a week measured after 35 days relative to vehicle-treated control; assay type: organism-based; design: dose 15-30 mg/kg, route intraperitoneal; details: in vivo, 840 h
A549 [12] = test: Antitumor activity against human A549 cells xenografted in athymic BALB/c nu/nu mouse assessed as inhibition of Ki-67 expression in central and edge region of tumor at 15 to 30 mg/kg, ip administered thrice a week measured after 35 days by immunohistochemical analysis relative to vehicle-treated control; assay type: functional, organism-based
Method in brief: (§5)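 In the A549 nude-mouse xenograft (15 or 30 mg/kg i.p. thrice weekly, vehicle control), end-point tumor sections were incubated overnight at 4 °C with Ki-67 antibody. Detection used an HRP polymer system with hematoxylin-eosin counterstain, and sections were imaged by light microscopy.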

A549 [13] = test: Antitumor activity against human A549 cells xenografted in athymic BALB/c nu/nu mouse assessed as change in cell number in central region of tumor at 15 to 30 mg/kg, ip administered thrice a week measured after 35 days by immunohistochemical analysis relative to vehicle-treated control; assay type: functional, organism-based; method in brief: as §5
A549 [14] = test: Antitumor activity against human A549 cells xenografted in athymic BALB/c nu/nu mouse assessed as change in cell number in edge or peripheral region of tumor at 15 to 30 mg/kg, ip administered thrice a week measured after 35 days by immunohistochemical analysis relative to vehicle-treated control; assay type: functional, organism-based; method in brief: as §5
[15] = molecular target: T1, Histone deacetylase (Homo sapiens); test: Inhibition of HDAC in human A549 cells at 1.6 uM after 24 hrs by fluorescence assay; assay type: cell-based
[16] = molecular target: T1, Histone deacetylase (Homo sapiens); test: Inhibition of HDAC in human A549 cells assessed as increase in acetylated histone 3 expression level at 1.6 uM after 24 hrs by western blotting analysis; assay type: cell-based; method in brief: as §3
A549 [17] = test: Antitumor activity against human A549 cells xenografted in athymic BALB/c nu/nu mouse assessed as reduction in tumor weight at 30 mg/kg, ip administered thrice a week measured after 35 days relative to vehicle-treated control; assay type: functional, organism-based; design: dose 30 mg/kg; method in brief: as §4
A549 [18] = test: Antiproliferative activity against human A549 cells assessed as shrunken and sharp shape at 0.4 uM after 24 hrs by phase contrast microscopy; assay type: functional, cell-based; method in brief: as §1

Structure (SMILES) | IC50 (A549 [2]) | IC50 [3] | further results
O=C(NCCSSCCNC(=O)/C(Cc1ccc2ccccc2c1)=N/O)/C(Cc1ccc2ccccc2c1)=N\O | 1.2 µM | 1.3 µM | Activity (A549 [1]): Active; Activity (A549 [2]): Dose-dependent effect; Activity (A549 [4]): Dose-dependent effect; inhibition [5]: Dose-dependent effect; inhibition [6]: Dose-dependent effect; Activity (A549 [7]): Dose-dependent effect; Activity (A549 [8]): Dose-dependent effect; inhibition in vivo at 15 mg/kg (A549 [9]): 30.4%; inhibition in vivo at 30 mg/kg (A549 [10]): 47.6%; Activity (A549 [11]): Active; Activity (Mus musculus): Non-toxic; inhibition (A549 [12]): Active; Activity (A549 [13]): inactive; Activity (A549 [14]): Active
O=C(NCCS)/C(Cc1ccc(OCc2ccccc2)cc1)=N\O | 40 µM | 85.1 µM | –
Cc1ccc(C/C(=N/O)C(=O)NCCSSCCNC(=O)/C(Cc2ccc(C)cc2)=N/O)cc1 | 6.09 µM | 5.63 µM | –
O=C(NCCSSCCNC(=O)/C(Cc1cc(Cl)cc(Cl)c1Cl)=N/O)/C(Cc1cc(Cl)cc(Cl)c1Cl)=N\O | 5.09 µM | 4.23 µM | –
CO/N=C(/Cc1ccc(OC)cc1)C(=O)NCCSSCCNC(=O)/C(Cc1ccc(OC)cc1)=N\OC | > 100 µM | > 100 µM | –
O=C(NCCCCl)/C(Cc1ccc(OCc2ccccc2)cc1)=N\O | > 100 µM | > 100 µM | –
O=C(NCCSSCCNC(=O)/C(Cc1ccc(Cl)c(Cl)c1)=N/O)/C(Cc1ccc(Cl)c(Cl)c1)=N\O | 1.6 µM | 1.46 µM | –
O=C(NCCSSCCNC(=O)/C(Cc1ccccc1)=N/O)/C(Cc1ccccc1)=N\O | 6.55 µM | 6.22 µM | –
O=C(NCCSSCCNC(=O)/C(Cc1ccc(OC2CCCC2)cc1)=N/O)/C(Cc1ccc(OC2CCCC2)cc1)=N\O | 1.4 µM | 5.34 µM | –
O=C(NCCSSCCNC(=O)/C(Cc1ccc(O)c(Br)c1)=N/O)/C(Cc1ccc(O)c(Br)c1)=N/O [PSAMMAPLIN A] | 1.18 µM | 1.62 µM | inhibition [15]: Active; inhibition [16]: Active; Activity (A549 [17]): Active
O=C(NCCSSCCNC(=O)/C(Cc1ccc(Br)cc1)=N/O)/C(Cc1ccc(Br)cc1)=N\O | 5.89 µM | 7.24 µM | –
CCOc1ccc(C/C(=N/O)C(=O)NCCSSCCNC(=O)/C(Cc2ccc(OCC)cc2)=N/O)cc1 | 1.37 µM | 1.61 µM | –
O=C(NCCCl)/C(Cc1ccc(OCc2ccccc2)cc1)=N\O | > 100 µM | > 100 µM | –
O=C(NCCSSCCNC(=O)/C(Cc1cccc2ccccc12)=N/O)/C(Cc1cccc2ccccc12)=N\O | > 100 µM | > 100 µM | –
CO/N=C(/Cc1ccc(OC)c(Br)c1)C(=O)NCCSSCCNC(=O)/C(Cc1ccc(OC)c(Br)c1)=N\OC | 9.2 µM | 10.7 µM | –
CC(C)(C)c1ccc(C/C(=N/O)C(=O)NCCSSCCNC(=O)/C(Cc2ccc(C(C)(C)C)cc2)=N/O)cc1 | 1.78 µM | 1.67 µM | –
O=C(NCCSSCCNC(=O)/C(Cc1cc(Cl)cc(Cl)c1)=N/O)/C(Cc1cc(Cl)cc(Cl)c1)=N\O | 2.28 µM | 2.1 µM | –
O=C(NCCCCCCNC(=O)/C(Cc1ccc(OCc2ccccc2)cc1)=N\O)/C(Cc1ccc(OCc2ccccc2)cc1)=N\O | 20.1 µM | > 100 µM | –
CC(/C=C/C(=O)NO)=C\[C@@H](C)C(=O)c1ccc(N(C)C)cc1 | – | – | Activity (A549 [18]): Active
CCCCOc1ccc(C/C(=N/O)C(=O)NCCSSCCNC(=O)/C(Cc2ccc(OCCCC)cc2)=N/O)cc1 | 41.1 µM | 23.8 µM | –
O=C(NCCSSCCNC(=O)/C(Cc1c2ccccc2cc2ccccc12)=N\O)/C(Cc1c2ccccc2cc2ccccc12)=N\O | 18.5 µM | 28.4 µM | –
O=C(NCCSSCCNC(=O)/C(Cc1ccc([N+](=O)[O-])cc1)=N/O)/C(Cc1ccc([N+](=O)[O-])cc1)=N\O | 2.66 µM | 1.8 µM | –
COc1ccc(C/C(=N/O)C(=O)NCCSSCCNC(=O)/C(Cc2ccc(OC)cc2)=N/O)cc1 | 2.81 µM | 4.39 µM | –
O=C(NCCSSCCNC(=O)/C(Cc1ccc(Cl)cc1)=N/O)/C(Cc1ccc(Cl)cc1)=N\O | 2.58 µM | 2.03 µM | –
O=C(NCCSSCCNC(=O)/C(Cc1ccc(OCc2ccccc2)cc1)=N/O)/C(Cc1ccc(OCc2ccccc2)cc1)=N\O | 1.12 µM | 1.57 µM | –
O=C(NCCSCCNC(=O)/C(Cc1ccc(OCc2ccccc2)cc1)=N\O)/C(Cc1ccc(OCc2ccccc2)cc1)=N\O | 2.5 µM | > 100 µM | –
O=C(NCCSSCCNC(=O)/C(Cc1ccc(F)cc1)=N/O)/C(Cc1ccc(F)cc1)=N\O | 3.5 µM | 3.78 µM | –
CCCOc1ccc(C/C(=N/O)C(=O)NCCSSCCNC(=O)/C(Cc2ccc(OCCC)cc2)=N/O)cc1 | 13.5 µM | 15.5 µM | –
O=C(NCCSSCCNC(=O)/C(Cc1ccc(Oc2ccccc2)cc1)=N/O)/C(Cc1ccc(Oc2ccccc2)cc1)=N\O | > 100 µM | 20.4 µM | –
